In ChEMBL document CHEMBL1154695 (J Med Chem, 2009):
Values belong to the molecule of their own block, whether it stands above or below them.

Legend:
[1] = tested on: Hepatitis C virus; experiment: Antiviral activity against HCV by viral replicon assay; format: functional, Hepacivirus hominis
[2] = tested on: Plasma; experiment: Stability in human plasma assessed as conversion to VRT-394 at 10 uM after 1 hr; format: ADME, cell-free; details: 1 µM, in the assay text read “1 uM” for “10 uM”
[3] = Chemical stability assessed as compound epimerization in potassium phosphate buffer of pH 7; format: physicochemical
Outline: (§1)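 Start concentration 0.25 mg/mL, followed over time at pH 7 in water, pH 7 phosphate (0.05 M) or pH 9 borate (0.1 M). Aliquots were drawn at intervals and HPLC measured the parent and the P1-(R) epimer VRT-394. k_obs is the sum of the forward and reverse epimerization rate constants; relative rate is taken against pH 7 water.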

[4] = Inhibition of HCV NS3/4A protease; design: species or system Hepacivirus hominis
[5] = tested on: Plasma; experiment: Stability in human plasma relative to telaprevir; format: ADME, cell-free
Outline: (§2)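 Rat, dog or human plasma was preincubated at 37 °C and spiked from DMSO stock to a final 1 or 10 μM (final DMSO 1%), in triplicate with shaking. Control was 0.1 M potassium phosphate pH 7.4. Sampling was at 0–120 min (rat, dog) or 0–180 min (human, buffer). Samples were acidified, extracted with ethyl acetate and run on chiral LC-MS/MS (MRM). Epimerization was scored by initial rate and k_H/k_D.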

[6] = Stability in rat plasma assessed as compound epimerization at 10 uM; format: ADME, cell-free; outline: as §2
[7] = Stability in boric acid-potassium chloride buffer of pH 9; format: physicochemical; outline: as §1
[8] = Stability in potassium phosphate buffer of pH 7; format: physicochemical; outline: as §1
[9] = tested on: Plasma; experiment: Stability in rat plasma relative to telaprevir; format: ADME, cell-free; outline: as §2
[10] = Terminal half life in Sprague-Dawley rat at 10 mg/kg, po; format: ADME, organism-based; design: dose 10 mg/kg, route oral; details: in vivo, read-out: beta t1/2 (converted)
Outline: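 Male Sprague-Dawley rats with cannulas received 10 mg/kg by gavage at 1 mg/mL (10 mL/kg) in a solid dispersion (HPMC-AS/SLS) taken up in 1% HPMC-AS and 10% vitamin E TPGS. Blood was drawn from 0.25 to 24 h into EDTA; plasma was acidified and assayed by LC/MS/MS. Parameters came from noncompartmental analysis.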

[11] = tested on: Plasma; experiment: Stability in human plasma assessed as conversion to VRT-394 at 1 uM after 1 hr
[12] = tested on: Plasma; experiment: Stability in dog plasma relative to telaprevir; format: ADME, cell-free, Canis lupus familiaris; outline: as §2

Compound: CCC[C@H](NC(=O)[C@@H]1[C@H]2CCC[C@H]2CN1C(=O)[C@@H](NC(=O)[C@@H](NC(=O)c1cnccn1)C1CCCCC1)C(C)(C)C)C(=O)C(=O)NC1CC1
- IC99 [1]: 3.3 µM
- Activity [2]: 35%
- half-life [3]: 2100 min

- Ki [4]: > 1000 nM
Compound: CCC[C@@H](NC(=O)[C@@H]1[C@H]2CCC[C@H]2CN1C(=O)[C@@H](NC(=O)[C@@H](NC(=O)c1cnccn1)C1CCCCC1)C(C)(C)C)C(=O)C(=O)NC1CC1

Compound: [2H][C@@](CCC)(NC(=O)[C@@H]1[C@H]2CCC[C@H]2CN1C(=O)[C@@H](NC(=O)[C@@H](NC(=O)c1cnccn1)C1CCCCC1)C(C)(C)C)C(=O)C(=O)NC1CC1
- Activity [5]: Stable
- half-life at 10 µM [6]: > 240 min
- Activity [7]: Stable
- Ki [4]: 20 nM
- Activity [8]: Stable
- Activity [9]: Stable
- IC99 [1]: 4 µM
- half-life [10]: 90 min
- Activity [11]: 10%
- Activity [12]: Stable
